Columns and labels:
Mus musculus [1] = assay: Evaluated for the percentage of subcutaneously to Plasmodium berghei infected mice on days 3, 4, and 5 post infection.; format: functional
Method in brief: (§1)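 Modified Thompson test. Five-week-old CD-1 mice infected ip on day 0 with drug-sensitive P. berghei KBG 173 trophozoites from a donor mouse at 60% parasitemia. Groups of five or seven mice dosed sc b.i.d. on days 3, 4 and 5 at 64 mg/kg/day. Parasitemia read on Giemsa-stained blood films on day 6, then weekly to day 60. Survival followed; mice alive and blood-film negative at day 60 counted as cured.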

[2] = Evaluated for the neurotoxicity against NB2a Neuroblastoma cells.; format: functional, cell-based, Mus musculus
Method in brief: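 Neurite outgrowth assay in NB2a neuroblastoma cells grown in high-glucose DMEM with 5% horse serum and 5% fetal calf serum, 37 °C, 5% CO2. Cells plated at 15 000 cells/mL. After 24 h, switched to serum-free medium with 0.5 mM dibutyryl cAMP plus drug at 10 and 0.1 µM for a further 24 h. Cells fixed in formaldehyde and stained with Coomassie. Average neurite length per cell measured by image analysis over 10 fields of about 20 cells; IC50 reported.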

Plasmodium falciparum [3] = assay: Antimalarial activity against chloroquine-resistant Plasmodium falciparum W2; format: functional, organism-based
Plasmodium falciparum [4] = assay: Antimalarial activity against chloroquine-sensitive Plasmodium falciparum D6; format: functional, organism-based
Mus musculus [5] = assay: Evaluated for the survival of the mice when 128 mg/kg/day was administered orally to Plasmodium berghei infected mice on days 3, 4, and 5 post infection.1/8, 2/16, 1/32, 3/C(C=survival beyond 60 days); format: functional, organism-based
Method in brief: as §1, with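 “po” for “sc”, “128” for “64”, “Giemsa” for “Parasitemia read on Giemsa-stained”, “films taken” for “films”, “Day of death recorded;” for “Survival followed;”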

Mus musculus [6] = assay: Evaluated for the survival of the mice when 64 mg/kg/day was administered subcutaneously to Plasmodium berghei infected mice on days 3, 4, and 5 post infection;1/8, 2/9, 1/10, 1/13; format: functional, organism-based; method in brief: as §1
Mus musculus [7] = assay: Evaluated for the survival of the mice when 128 mg/kg/day was administered orally to Plasmodium berghei infected mice on days 3, 4, and 5 post infection; 5/C(C=survival beyond 60 days); format: functional, organism-based
Method in brief: as §1, with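 “po” for “sc”, “128” for “64”, “Giemsa” for “Parasitemia read on Giemsa-stained”, “films taken” for “films”, “Day of death recorded;” for “Survival followed;”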

Mus musculus [8] = assay: Evaluated for the survival of the mice when 64 mg/kg/day was administered subcutaneously to Plasmodium berghei infected mice on days 3, 4, and 5 post infection; 7/C(C=survival beyond 60 days); format: functional, organism-based; method in brief: as §1
Mus musculus [9] = assay: Evaluated for the survival of the mice when 128 mg/kg/day was administered orally to Plasmodium berghei infected mice on days 3, 4, and 5 post infection; 1/15; 1/17; 1/18; 2/C(C=Survival beyond 60 days); format: functional, organism-based
Method in brief: as §1, with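 “po” for “sc”, “128” for “64”, “Giemsa” for “Parasitemia read on Giemsa-stained”, “films taken” for “films”, “Day of death recorded;” for “Survival followed;”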

Mus musculus [10] = assay: Evaluated for the survival of the mice when 64 mg/kg/day was administered subcutaneously to Plasmodium berghei infected mice on days 3, 4, and 5 post infection;1/9, 2/10, 1/18, 1/19; format: functional, organism-based; method in brief: as §1
Mus musculus [11] = assay: Evaluated for the survival of the mice when 128 mg/kg/day was administered orally to Plasmodium berghei infected mice on days 3, 4, and 5 post infection;1/9 1/26 3/C(C=survival beyond 60 days); format: functional, organism-based
Method in brief: as §1, with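 “po” for “sc”, “128” for “64”, “Giemsa” for “Parasitemia read on Giemsa-stained”, “films taken” for “films”, “Day of death recorded;” for “Survival followed;”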

Mus musculus [12] = assay: Evaluated for the survival of the mice when 64 mg/kg/day was administered subcutaneously to Plasmodium berghei infected mice on days 3, 4, and 5 post infection;1/8, 1/9, 1/10, 1/12, 1/15; format: functional, organism-based; method in brief: as §1

| Structure (SMILES) | Parasitemia (Mus musculus [1]) [%] | IC50 [2] [nM] | IC50 (Plasmodium falciparum [3]) [nM] | IC50 (Plasmodium falciparum [4]) [nM] | further results |
| --- | --- | --- | --- | --- | --- |
| CC1CCC2(CC1)OOC1(CCC(C)CC1)OO2 (stereo unspecified) | 22 | 1.1 | 21 | 23 |  |
| CC1CCC(C(C)C)C2(C1)OOC1(CC(C)CCC1C(C)C)OO2 (stereo unspecified) | 7 | 37 | 37 | 47 | No. of mice dead/day died (Mus musculus [5]): survival beyond 60 days; No. of mice dead/day died (Mus musculus [6]): survival beyond 60 days |
| CCO[C@H]1O[C@@H]2O[C@@]3(C)CC[C@H]4[C@H](C)CC[C@@H]([C@H]1C)[C@@]24OO3 [ARTEMOTIL] | 0 |  | 1.4 | 2.7 | No. of mice dead/day died (Mus musculus [7]): survival beyond 60 days; No. of mice dead/day died (Mus musculus [8]): survival beyond 60 days |
| CC[C@@H]1CCCCC12OOC1(CCCC[C@@H]1CC)OO2 (stereo partly specified) | 28 | 9.3 | 19 | 23 |  |
| CC(C)(C)C1CCC2(CC1)OOC1(CCC(C(C)(C)C)CC1)OO2 (stereo unspecified) |  | 2.8 | 100 | 200 |  |
| C[C@@H]1CC[C@H]2[C@@H](C)C(=O)O[C@@H]3O[C@@]4(C)CC[C@@H]1[C@]32OO4 [ARTEMISININ] |  |  | 7.3 | 8.4 |  |
| CC(C)(C)[C@H]1CCCCC12OOC1(CCCC[C@H]1C(C)(C)C)OO2 (stereo partly specified) |  | 3.4 | 160 | > 300 |  |
| CO[C@H]1O[C@@H]2O[C@@]3(C)CC[C@H]4[C@H](C)CC[C@@H]([C@H]1C)[C@@]24OO3 [ARTEMETHER] |  | 351 |  |  |  |
| CC1CCCC2(OOC3(CCCC(C)C3C)OO2)C1C (stereo unspecified) | 3 |  | 43 | 50 |  |
| CC1(C)CCC2(CC1)OOC1(CCC(C)(C)CC1)OO2 |  | 2 | > 1000 | > 1000 |  |
| CCC[C@@H]1CCCCC12OOC1(CCCC[C@@H]1CCC)OO2 (stereo partly specified) |  |  | 39 | 84 |  |
| CC1(C)CC(C)(C)CC2(C1)OOC1(CC(C)(C)CC(C)(C)C1)OO2 |  | 3.6 | > 1000 | > 1000 |  |
| C[C@@H]1CCCCC12OOC1(CCCC[C@@H]1C)OO2 (stereo partly specified) [WR-148999] | 11 | 8.4 | 32 | 55 |  |
| CC1CCC2(OOC3(CCC(C)CC3C)OO2)C(C)C1 (stereo unspecified) |  | > 1 | 49 | 110 |  |
| CC1CCC2(CC1C)OOC1(CCC(C)C(C)C1)OO2 (stereo unspecified) | 14 | 4.4 | 10 | 12 | No. of mice dead/day died (Mus musculus [9]): Survival beyond 60 days; No. of mice dead/day died (Mus musculus [10]): Survival beyond 60 days |
| CC1CCC(C)C2(C1)OOC1(CC(C)CCC1C)OO2 (stereo unspecified) | 13 | 17 | 19 | 15 | No. of mice dead/day died (Mus musculus [11]): survival beyond 60 days; No. of mice dead/day died (Mus musculus [12]): survival beyond 60 days |
| CC1CCCC2(C1)OOC1(CCCC(C)C1)OO2 (stereo unspecified) |  | 16 | 51 | 76 |  |
| CC1CC(C)CC2(C1)OOC1(CC(C)CC(C)C1)OO2 (stereo unspecified) | 82 | 6.7 | 15 | 30 |  |
| CC(C)C1CCC(C)C2(C1)OOC1(CC(C(C)C)CCC1C)OO2 (stereo unspecified) |  | 40 | 94 | 140 |  |
| CC1CC(C)(C)CCC12OOC1(CCC(C)(C)CC1C)OO2 (stereo unspecified) |  | 1.4 | > 1000 | > 1000 |  |
